ChEMBL document CHEMBL3621047, “Quaternary Indolizidine and Indolizidone Iminosugars as Potential Immunostimulating and Glycosidase Inhibitory Agents: Synthesis, Conformational Analysis, Biological Activity, and Molecular Docking Study” (J Med Chem, 2015)
Active and inactive are the calls of the source. The rule behind the calls is not given here.

Tests used:
Splenocyte [1] = experiment: Immunostimulating activity in Swiss albino mouse Splenocytes assessed as decrease in ConA-induced IL-4 secretion at 2.5 uM by ELISA; type: functional
Procedure, shortened: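 Supernatants came from Con A-stimulated splenocytes (2 × 10^6 cells/well) with compound at 2.5 or 5 μM. They were spun 2000g for 5 min and stored at −70 °C. IL-4 was measured by ELISA: sample 2 h at 37 °C, then peroxidase conjugate 1 h, substrate developed in the dark. Absorbance was read at 550 nm with 450 nm correction and quantified from an IL-4 standard curve. n = 5.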

[2] = Cytotoxicity against Swiss albino mouse Splenocytes assessed as cell proliferation at 0.5 to 5 uM after 72 hrs by MTT assay; type: cell-based; conditions: splenocyte
Procedure, shortened: (§1)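 Swiss albino mouse splenocytes (2 × 10^6 cells/well) were treated with Con A alone or with test samples at final 0.5, 1, 2.5 and 5 μM. Con A is given as final 10 μg/mL in methods and 10 μM in text. Cells were held 72 h at 37 °C, 5% CO2, in RPMI with 10% FCS, then read by MTT. Values are % of Con A-treated cells (100%), mean ± SEM, n = 5.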

Splenocyte [3] = experiment: Immunostimulating activity in Swiss albino mouse Splenocytes assessed as ConA-induced cell proliferation > 5 uM after 72 hrs by MTT assay; type: functional, cell-based
[4] = Inhibition of bovine liver beta-glucosidase using 10 mM p-nitrophenyl-[…]-D-glucopyranoside as substrate; parameters: species or system Bos taurus
[5] = target: T1, Alpha-mannosidase (Canavalia ensiformis) (UniProt C0HJB3); experiment: Inhibition of jack bean alpha-mannosidase at 1 mM using 10 mM p-nitrophenyl-alpha-D-mannopyranoside as substrate
T1 sequence (whole entry): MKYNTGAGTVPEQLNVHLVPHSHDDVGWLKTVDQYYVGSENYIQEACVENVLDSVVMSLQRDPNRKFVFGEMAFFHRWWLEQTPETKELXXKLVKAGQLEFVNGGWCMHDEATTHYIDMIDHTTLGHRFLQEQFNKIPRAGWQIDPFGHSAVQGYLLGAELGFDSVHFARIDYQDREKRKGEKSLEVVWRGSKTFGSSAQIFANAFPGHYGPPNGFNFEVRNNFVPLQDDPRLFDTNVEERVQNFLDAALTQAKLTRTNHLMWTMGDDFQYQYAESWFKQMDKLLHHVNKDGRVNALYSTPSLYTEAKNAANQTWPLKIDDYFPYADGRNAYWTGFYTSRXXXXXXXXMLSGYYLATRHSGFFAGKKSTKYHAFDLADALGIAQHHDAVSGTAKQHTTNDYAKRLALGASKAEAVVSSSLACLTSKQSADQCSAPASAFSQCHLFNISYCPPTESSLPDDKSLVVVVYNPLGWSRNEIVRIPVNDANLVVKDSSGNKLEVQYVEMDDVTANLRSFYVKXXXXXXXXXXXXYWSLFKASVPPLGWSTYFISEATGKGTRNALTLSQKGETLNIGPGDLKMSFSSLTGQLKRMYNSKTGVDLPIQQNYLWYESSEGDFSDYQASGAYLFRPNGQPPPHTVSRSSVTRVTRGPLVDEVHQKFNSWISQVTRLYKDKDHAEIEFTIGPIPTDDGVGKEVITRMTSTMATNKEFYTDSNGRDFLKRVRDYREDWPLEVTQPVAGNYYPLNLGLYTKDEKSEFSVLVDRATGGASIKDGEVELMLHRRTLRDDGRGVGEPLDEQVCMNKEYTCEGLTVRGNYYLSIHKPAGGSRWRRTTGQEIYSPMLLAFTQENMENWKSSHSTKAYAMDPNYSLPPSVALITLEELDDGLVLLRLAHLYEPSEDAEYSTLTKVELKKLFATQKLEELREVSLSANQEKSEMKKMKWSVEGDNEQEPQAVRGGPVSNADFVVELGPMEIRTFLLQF
Procedure, shortened: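 Jack bean α-mannosidase (0.1 U/cm3) was preincubated with inhibitor for 1 h at 37 °C. Substrate was 10 mM p-nitrophenyl α-D-mannopyranoside in 100 mM citrate pH 4.5, reacted 10 min at 37 °C. The reaction was stopped with 200 mM borate pH 9.8 and absorbance read at 420 nm. Ki came from Lineweaver–Burk plots; average of five assays. NI means under 50% inhibition at 1 mM.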

Aspergillus niger = experiment: Inhibition of aspergillus niger alpha-galactosidase at 1 mM using 10 mM p-nitrophenyl-alpha-D-galactopyranoside as substrate
Procedure, shortened: (§2)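 Galactosidase (0.1 U cm−3) was preincubated with compound 1 h at 37 °C. Reaction used 10 mM p-nitrophenyl-α- or β-D-galactopyranoside in 200 mM sodium acetate, 10 min at 37 °C, stopped with 200 mM borate pH 9.8. Read at 420 nm. NI means no 50% inhibition at 1 mM. Five assays averaged.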

Splenocyte [6] = experiment: Immunostimulating activity in Swiss albino mouse Splenocytes assessed as increase in ConA-induced IFN-gamma secretion at 2.5 uM by ELISA; type: functional, cell-based
Procedure, shortened: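 IFN-γ was measured by ELISA in supernatants of splenocytes (2 × 10^6 cells/well). Cells were unstimulated, stimulated with Con A (10 μM), or given Con A plus compound (2.5 or 5 μM) for 24 h. Mean ± SEM, n = 5.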

Splenocyte [7] = experiment: Immunostimulating activity in Swiss albino mouse Splenocytes assessed as increase in ConA-induced cell proliferation upto 2.5 uM after 72 hrs by MTT assay; type: functional, cell-based; procedure, shortened: as §1
Oryza sativa = experiment: Inhibition of rice alpha-glucosidase at 1 mM using 10 mM p-nitrophenyl-alpha-D-glucopyranoside as substrate
Procedure, shortened: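 Rice α-glucosidase (0.1 U cm−3) was preincubated with compound 1 h at 37 °C. Reaction used 10 mM p-nitrophenyl-α-D-glucopyranoside in 100 mM phosphate pH 6.8, 10 min at 37 °C, stopped with 0.1 M Na2CO3. p-Nitrophenol was read at 420 nm. NI means no 50% inhibition at 1 mM. Ki came from Lineweaver–Burk plots. Average of five assays.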

Splenocyte [8] = experiment: Immunostimulating activity in Swiss albino mouse Splenocytes assessed as increase in IL-6 secretion at 2.5 uM by ELISA in presence of 10 uM ConA relative to control; type: functional
Procedure, shortened: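 Splenocytes (2 × 10^6 cells/well) were stimulated with 10 μM Con A plus compound (2.5 or 5 μM). Supernatant IL-6 was measured by sandwich ELISA: sample 2 h at 37 °C, biotinylated antibody 1 h, streptavidin–HRP, then substrate in the dark. Absorbance was read at 550 nm with 450 nm correction against an IL-6 standard curve. Mean ± SEM, n = 5.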

[9] = target: T2, Beta-galactosidase (Bos taurus) (UniProt Q58D55); experiment: Inhibition of bovine liver beta-galactosidase at 1 mM using 10 mM p-nitrophenyl-beta-D-galactopyranoside as substrate; procedure, shortened: as §2
T2 sequence (whole entry): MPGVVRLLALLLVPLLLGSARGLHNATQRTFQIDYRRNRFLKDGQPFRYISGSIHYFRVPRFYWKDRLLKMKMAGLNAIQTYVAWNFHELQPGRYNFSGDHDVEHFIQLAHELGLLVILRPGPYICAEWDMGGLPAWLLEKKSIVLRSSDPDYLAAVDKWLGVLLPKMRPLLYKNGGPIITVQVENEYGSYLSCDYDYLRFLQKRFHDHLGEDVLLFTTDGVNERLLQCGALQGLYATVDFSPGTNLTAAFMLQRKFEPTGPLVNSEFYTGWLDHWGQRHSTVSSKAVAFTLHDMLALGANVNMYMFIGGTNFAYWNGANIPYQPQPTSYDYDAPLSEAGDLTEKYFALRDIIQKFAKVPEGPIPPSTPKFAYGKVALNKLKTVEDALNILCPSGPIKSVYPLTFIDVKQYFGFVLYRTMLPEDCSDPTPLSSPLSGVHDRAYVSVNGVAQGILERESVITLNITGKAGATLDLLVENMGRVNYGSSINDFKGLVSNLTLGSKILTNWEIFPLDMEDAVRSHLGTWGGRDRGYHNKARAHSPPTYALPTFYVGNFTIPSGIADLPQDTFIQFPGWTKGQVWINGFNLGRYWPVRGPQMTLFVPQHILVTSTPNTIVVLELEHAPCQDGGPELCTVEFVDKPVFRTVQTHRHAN

Alpha-mannosidase = target: T3, Alpha-mannosidase (Canavalia ensiformis, UniProt C0HJB3); experiment: Inhibition of jack bean alpha-mannosidase using 10 mM p-nitrophenyl-alpha-D-mannopyranoside as substrate
T3 sequence (C0HJB3 whole entry): T1 sequence (whole entry)
Procedure, shortened: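 Jack bean α-mannosidase (0.1 U cm−3) was preincubated with compound 1 h at 37 °C. Reaction used 10 mM p-nitrophenyl-α-D-mannopyranoside in 100 mM citrate pH 4.5, 10 min at 37 °C, stopped with 200 mM borate pH 9.8. Read at 420 nm. IC50 and Ki were determined, Ki from Lineweaver–Burk double-reciprocal plots. Mean of five assays.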

[10] = Immunostimulating activity in Swiss albino mouse Splenocytes assessed as increase in ConA-induced cell proliferation at 0.5 uM after 72 hrs by MTT assay; type: functional, Splenocyte; procedure, shortened: as §1
Beta-galactosidase = target: T4, Beta-galactosidase (Bos taurus, UniProt Q58D55); experiment: Inhibition of bovine liver beta-galactosidase using 10 mM p-nitrophenyl-beta-D-galactopyranoside as substrate
T4 sequence (Q58D55 whole entry): T2 sequence (whole entry)
Procedure, shortened: (§3)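 Enzyme (0.1 U/cm3; A. niger α-galactosidase or bovine liver β-galactosidase) was preincubated with inhibitor for 1 h at 37 °C. Substrate was 10 mM p-nitrophenyl α- or β-D-galactopyranoside in 200 mM sodium acetate, reacted 10 min at 37 °C. The reaction was stopped with 200 mM borate pH 9.8 and released p-nitrophenol read at 420 nm. Ki came from Lineweaver–Burk plots; values are the average of five assays.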

[11] = Immunostimulating activity in Swiss albino mouse Splenocytes assessed as increase in ConA-induced cell proliferation at 1 uM after 72 hrs by MTT assay; type: functional, Splenocyte; procedure, shortened: as §1
[12] = Inhibition of aspergillus niger alpha-galactosidase using 10 mM p-nitrophenyl-alpha-D-galactopyranoside as substrate; procedure, shortened: as §3
[13] = Immunostimulating activity in Swiss albino mouse Splenocytes assessed as increase in ConA-induced cell proliferation at 5 uM after 72 hrs by MTT assay; type: functional, Splenocyte; procedure, shortened: as §1
[14] = Immunostimulating activity in Swiss albino mouse Splenocytes assessed as increase in ConA-induced cell proliferation at 2.5 uM after 72 hrs by MTT assay; type: functional, Splenocyte; procedure, shortened: as §1

| IC50 [4] | Ki [4] | inhibition (Oryza sativa) | SMILES | inhibition at 2.5 µM (Splenocyte [1]) | Activity [2] | Activity (Splenocyte [3]) | Activity (Splenocyte [6]) | Activity (Splenocyte [7]) | fold change (FC) (Splenocyte [8]) | also measured |
| --- | --- | --- | --- | --- | --- | --- | --- | --- | --- | --- |
| 342 µM | 113 µM | < 50% | O=C1CC[C@@]2(COCc3ccccc3)[C@@H](O)[C@H](O)[C@H](O)CN12 | 40% | Non-toxic | inactive | Active | Active | 4.9 | inhibition [5]: < 50%; inhibition (Aspergillus niger): < 50%; inhibition [9]: < 50% |
| 22 µM | 11 µM | < 50% | O=C1CC[C@]2(CO)[C@@H](O)[C@H](O)[C@@H](O)CN12 | 57% | Non-toxic | inactive | Active | Active | 12.1 | IC50 (Alpha-mannosidase): 56 nM; Ki (Alpha-mannosidase): 35 nM; Activity [10]: 13%; IC50 (Beta-galactosidase): 800 nM; Ki (Beta-galactosidase): 200 nM; Activity [11]: 80%; IC50 [12]: 420 nM; Ki [12]: 330 nM; Activity [13]: 103%; Activity [14]: 130% |
